What was measured:
Homo sapiens [1] = species on record: Homo sapiens; assay: Selectivity ratio of Ki for human microsomal CYP1B1 to Ki for human microsomal CYP1A2
In short: (§1)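 Microsomal P450 (final 5 nM) in 0.1 M potassium phosphate pH 7.6 with MgCl2 at 37 °C. Substrate final 5 µM: ethoxyresorufin for 1A1/1B1, methoxyresorufin for 1A2. […] Ki was taken as the x-intercept of Dixon plots (1/v0 vs [I]). Mean ± SD of three independent experiments. Selectivity ratios are ratios of these Ki.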

Cytochrome P450 1A2 [2] = target: T1, Cytochrome P450 1A2 (Homo sapiens, UniProt P05177); assay: Inhibition of human microsomal CYP1A2-dependent methoxyresorufin-O-demethylase activity by spectrofluorimetric analysis in presence of NADPH regenerating solution
T1 sequence (P05177 whole entry): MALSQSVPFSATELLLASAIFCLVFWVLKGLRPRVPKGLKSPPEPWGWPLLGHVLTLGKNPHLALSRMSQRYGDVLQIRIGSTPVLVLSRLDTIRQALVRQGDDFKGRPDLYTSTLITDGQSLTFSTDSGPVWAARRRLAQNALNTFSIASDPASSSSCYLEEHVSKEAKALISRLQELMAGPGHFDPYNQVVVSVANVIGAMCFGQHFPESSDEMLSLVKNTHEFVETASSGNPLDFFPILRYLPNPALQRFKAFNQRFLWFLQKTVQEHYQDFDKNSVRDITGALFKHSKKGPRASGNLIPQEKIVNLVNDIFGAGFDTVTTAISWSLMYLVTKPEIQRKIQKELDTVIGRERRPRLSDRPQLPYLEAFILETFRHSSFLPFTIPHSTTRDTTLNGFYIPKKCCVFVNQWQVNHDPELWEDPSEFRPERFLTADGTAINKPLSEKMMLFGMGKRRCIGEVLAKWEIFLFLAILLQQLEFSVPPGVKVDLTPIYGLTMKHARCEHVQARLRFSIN
In short: (§2)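 Microsomal P450 (final 5 nM) in 0.1 M potassium phosphate pH 7.6 with MgCl2 at 37 °C. Substrate final 5 µM: ethoxyresorufin for 1A1/1B1, methoxyresorufin for 1A2. Ki was taken as the x-intercept of Dixon plots (1/v0 vs [I]). Mean ± SD of three independent experiments. Selectivity ratios are ratios of these Ki.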

Homo sapiens [3] = species on record: Homo sapiens; assay: Selectivity ratio of Ki for human microsomal CYP1A1 to Ki for human microsomal CYP1A2; in short: as §1
Cytochrome P450 1A2 [4] = target: T1, Cytochrome P450 1A2; assay: (§3) Time-dependent inhibition of human microsomal CYP1A2-dependent methoxyresorufin-O-demethylase activity by spectrofluorimetric analysis in presence of NADPH regenerating solution
In short: (§4)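 1A2 MROD run with NADPH at 0.0125, 0.025, 0.05 and 0.1 µM inhibitor, product monitored continuously over 6 min. Activity at different times came from first derivatives of product curves, expressed as % of control remaining. KI and limiting kinact were derived from the resulting linear plot.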

Cytochrome P450 1B1 [5] = target: T2, Cytochrome P450 1B1 (Homo sapiens, UniProt Q16678); assay: Inhibition of human microsomal CYP1B1-dependent ethoxyresorufin-O-deethylase activity by spectrofluorimetric analysis in presence of NADPH regenerating solution; in short: as §2
T2 sequence (Q16678 whole entry): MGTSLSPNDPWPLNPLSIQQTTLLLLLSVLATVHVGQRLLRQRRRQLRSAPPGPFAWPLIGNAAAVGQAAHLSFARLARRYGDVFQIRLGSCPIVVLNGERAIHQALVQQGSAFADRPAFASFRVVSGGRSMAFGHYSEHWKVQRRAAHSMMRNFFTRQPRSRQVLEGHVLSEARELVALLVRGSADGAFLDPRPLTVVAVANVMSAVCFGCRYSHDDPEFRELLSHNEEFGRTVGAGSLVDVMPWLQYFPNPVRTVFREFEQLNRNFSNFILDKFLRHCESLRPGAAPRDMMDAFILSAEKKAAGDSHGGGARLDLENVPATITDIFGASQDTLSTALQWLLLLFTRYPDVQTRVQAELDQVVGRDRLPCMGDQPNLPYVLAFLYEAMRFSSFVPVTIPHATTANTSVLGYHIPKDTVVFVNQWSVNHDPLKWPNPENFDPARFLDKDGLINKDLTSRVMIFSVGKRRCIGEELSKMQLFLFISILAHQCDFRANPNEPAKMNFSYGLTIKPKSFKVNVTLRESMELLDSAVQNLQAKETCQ

Cytochrome P450 1A1 [6] = target: T3, Cytochrome P450 1A1 (Homo sapiens, UniProt P04798); assay: Inhibition of human microsomal CYP1A1-dependent ethoxyresorufin-O-deethylase activity by spectrofluorimetric analysis in presence of NADPH regenerating solution; in short: as §1
T3 sequence (P04798 whole entry): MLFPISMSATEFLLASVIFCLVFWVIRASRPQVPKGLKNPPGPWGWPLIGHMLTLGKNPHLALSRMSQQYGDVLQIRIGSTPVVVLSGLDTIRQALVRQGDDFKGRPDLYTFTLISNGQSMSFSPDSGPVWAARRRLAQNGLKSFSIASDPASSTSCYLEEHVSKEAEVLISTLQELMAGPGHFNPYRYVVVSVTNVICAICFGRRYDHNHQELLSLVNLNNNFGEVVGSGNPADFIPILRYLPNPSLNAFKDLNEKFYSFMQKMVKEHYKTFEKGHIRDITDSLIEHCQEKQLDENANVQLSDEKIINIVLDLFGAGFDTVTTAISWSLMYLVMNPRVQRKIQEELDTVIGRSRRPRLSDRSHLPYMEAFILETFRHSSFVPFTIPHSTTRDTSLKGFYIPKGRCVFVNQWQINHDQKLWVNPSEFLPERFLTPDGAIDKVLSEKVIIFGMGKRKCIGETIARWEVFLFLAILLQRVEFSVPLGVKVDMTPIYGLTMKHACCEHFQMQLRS

Cytochrome P450 1A2 [7] = target: T1, Cytochrome P450 1A2; assay: Inhibition of human microsomal CYP1A2-dependent methoxyresorufin-O-demethylase activity at 10 nM measured over 6 mins by spectrofluorimetric analysis in absence of NADPH regenerating solution; details: 0.1 h, 0.01 µM
Cytochrome P450 1B1 [8] = target: T2, Cytochrome P450 1B1; assay: Inhibition of human microsomal CYP1B1-dependent ethoxyresorufin-O-deethylase activity at 10 nM preincubated for 5 mins followed by NADPH regenerating solution and substrate addition measured over 6 mins by spectrofluorimetric analysis; details: 0.1 h, 0.01 µM
In short: (§5)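 Microsomal P450 in 0.1 M potassium phosphate pH 7.6 with MgCl2 and 10 nM inhibitor in DMSO, 2 mL final. Preincubated 5 min at 37 °C either with NADPH-regenerating solution, or without it, with NADPH then added at start. Reaction started with ethoxyresorufin (final 5 µM). Resorufin formation followed 6 min at 37 °C.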

CYP1A2 [9] = target: T4, CYP1A2 (Homo sapiens, UniProt P05177); assay: as §3; details: human microsomal CYP1A2, probe methoxyresorufin (O-demethylation); in short: as §4
T4 sequence (P05177 whole entry): T1 sequence (P05177 whole entry)

Cytochrome P450 1A1 [10] = target: T3, Cytochrome P450 1A1; assay: Inhibition of human microsomal CYP1A1-dependent ethoxyresorufin-O-deethylase activity at 10 nM preincubated for 5 mins followed by NADPH regenerating solution and substrate addition measured over 6 mins by spectrofluorimetric analysis; details: 0.1 h, 0.01 µM; in short: as §5
Cytochrome P450 1B1 [11] = target: T2, Cytochrome P450 1B1; assay: Inhibition of human microsomal CYP1B1-dependent ethoxyresorufin-O-deethylase activity at 10 nM measured over 6 mins by spectrofluorimetric analysis in absence of NADPH regenerating solution; details: 0.1 h, 0.01 µM; in short: as §5
CYP1A2 [12] = target: T4, CYP1A2; assay: Inhibition of human microsomal CYP1A2-dependent methoxyresorufin-O-demethylase activity at 10 nM preincubated for 5 mins followed by NADPH regenerating solution and substrate addition measured over 6 mins by spectrofluorimetric analysis relative to control; details: human microsomal CYP1A2, probe methoxyresorufin (O-demethylation)
Cytochrome P450 1A1 [13] = target: T3, Cytochrome P450 1A1; assay: Inhibition of human microsomal CYP1A1-dependent ethoxyresorufin-O-deethylase activity at 10 nM measured over 6 mins by spectrofluorimetric analysis in absence of NADPH regenerating solution; details: 0.1 h, 0.01 µM; in short: as §5
Cytochrome P450 1A2 [14] = target: T1, Cytochrome P450 1A2; assay: Inhibition of CYP1A2-dependent methoxyresorufin-O-demethylase activity in human HepG2 cells at 10^-5 M preincubated for 24 hrs followed by substrate addition measured at 10, 30, 60 mins by fluorescence assay; format: cell-based; details: hepg2, 1 h, 10 µM
In short: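 HepG2 cells (DMEM, 10% FBS) were plated at 2 × 10^5 per well overnight. They were exposed 24 h to compound (final 10^-4 to 10^-7 M) in DMSO, with βNF 10^-5 M as positive control. Cells were PBS-washed and given medium with 5 × 10^-6 M methoxyresorufin. Resorufin fluorescence (ex 535/em 585 nm) was read at 10, 30 and 60 min. Triplicate, three independent runs, unpaired t test versus DMSO.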

Row | SMILES | Ratio Ki (Homo sapiens [1]) | Ki (Cytochrome P450 1A2 [2]) [µM] | Ratio Ki (Homo sapiens [3]) | TDI (Cytochrome P450 1A2 [4]) | Ki (Cytochrome P450 1B1 [5]) [µM] | Ki (Cytochrome P450 1A1 [6]) [µM] | further results
1 | Cc1cc2c(ccc3c(C)cc(=O)oc32)o1 | 6.5 | 1.15 | 33 | Not Active | 7.46 | 37.9 | 
2 | O=c1cc(-c2ccccc2)oc2c3c(ccc12)OCC=C3 |  |  |  |  |  | 0.27 | 
3 | O=c1cc(-c2ccccc2)c2ccc3c(c2o1)C=CCO3 | 3.9 | 1.29 | 20 | Not Active | 5.04 | 25.2 | 
4 | Cc1cc2c(ccc3c(-c4ccccc4)c(C)c(=O)oc32)o1 | 6.1 | 3.7 | 3.1 | Not Active | 22.6 | 11.6 | 
5 | Cc1cc2c(cc(O)c3c(=O)cc(-c4ccccc4)oc32)o1 | 2.3 | 0.044 | 11 |  | 0.1 | 0.47 | inhibition (INH) (Cytochrome P450 1A2 [7]): Active; inhibition (INH) (Cytochrome P450 1B1 [8]): Not Active; kinact (CYP1A2 [9]): 0.00433 s⁻¹; inhibition (INH) (Cytochrome P450 1A1 [10]): Not Active; inhibition (INH) (Cytochrome P450 1B1 [11]): Not Active; inhibition at 0.1 h, 0.01 µM (CYP1A2 [12]): > 90%; inhibition (INH) (Cytochrome P450 1A1 [13]): Not Active
6 | Cc1c(-c2ccccc2)c2ccc3c(c2oc1=O)C=CCO3 | 12 | 1.72 | 11 | Not Active | 21.2 | 18.4 | 
7 | O=c1cc(-c2ccccc2)oc2c1ccc1ncccc12 | 1.8 | 0.076 | 0.5 |  | 0.12 | 0.04 | 
8 | Cc1cc2c(ccc3c(-c4ccccc4)cc(=O)oc32)o1 | 0.9 | 5.02 | 2.4 | Not Active | 4.62 | 12 | 
9 | O=c1cc(-c2ccccc2)oc2ccc3ccccc3c12 [BETA-NAPHTHOFLAVONE] |  |  |  |  |  |  | inhibition (INH) (Cytochrome P450 1A2 [14]): Not Active
10 | Cc1cc2c(ccc3c(C(F)(F)F)cc(=O)oc32)o1 | 35 | 1.35 | 45 | Not Active | 46.8 | 60.7 | 
11 | Cc1cc(=O)oc2c3c(ccc12)OCC=C3 | 7.9 | 1.51 | 73 | Not Active | 12 | 110 | 
12 | O=c1cc(-c2ccccc2)c2ccc3c(c2o1)OCO3 |  | 3.55 |  | Not Active |  | > 200 | 
13 | O=c1cc(-c2ccccc2)oc2c3c(cc(O)c12)OCC=C3 |  |  |  |  | 0.0056 | 0.11 | 
14 | O=c1cc(-c2ccccc2)oc2c3c(ccc12)OCO3 | 5.3 | 0.09 | 14 |  | 0.48 | 1.23 | 
15 | O=c1cc(-c2ccccc2)oc2c1ccc1ccccc12 [ALPHA-NAPHTHOFLAVONE] |  |  |  |  |  | 0.045 | 
16 | Cc1cc(=O)oc2c1ccc1ncccc12 | 3.3 | 14.2 | 7.1 | Not Active | 46.6 | 101 | 
17 | Cc1nc2c([nH]1)c(=O)n(C)c(=O)n2Cc1ccco1 [FURAFYLLINE] |  |  |  |  | > 200 | > 200 | 
